Among the data in paper PMC11677264 (Biochemistry, 2023) are Km and Ki values, retold here.

Data set [1] concerns Nc1ncnc2c1ncn2[C@@H]1O[C@H](COP(=O)(O)OP(=O)(O)OP(=O)(O)O)[C@@H](O)[C@H]1O. Description: purified protein. The following applies: saturating NAG 4 mM.
Data set [2] has as its target T1, AmgK (N-acetylmuramic acid/N-acetylglucosamine kinase) (Pseudomonas aeruginosa, UniProt Q9I5U1). Description: 2D-ITC, fit to ordered-sequential rate equation. The format is biochemical. The procedure, abridged: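 AmgK in the calorimeter cell (650 nM with NAM, 300 nM with NAG) with ATP at 13.5 mM. Eighteen 1 μL injections of NAM or NAG (160 mM syringe stock), ~800 μM sugar at the start of each, spaced ≥1200 s. Run ~8–10 h with stirring, in duplicate. Thermograms converted to rate versus [ATP] versus [sugar] data sets and fitted to the ordered-sequential equation.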

Data set [3] addresses T1, AmgK (N-acetylmuramic acid/N-acetylglucosamine kinase). The experiment in a line: pyruvate kinase/lactate dehydrogenase-coupled ATP-recycling assay, NADH at […] nm. The format is biochemical.

The term Km denotes the substrate concentration at which the rate is half of its maximum. The term Ki denotes a dissociation constant, usually derived from enzyme kinetics or from competition with a known ligand.

T1 sequence (Q9I5U1 whole entry): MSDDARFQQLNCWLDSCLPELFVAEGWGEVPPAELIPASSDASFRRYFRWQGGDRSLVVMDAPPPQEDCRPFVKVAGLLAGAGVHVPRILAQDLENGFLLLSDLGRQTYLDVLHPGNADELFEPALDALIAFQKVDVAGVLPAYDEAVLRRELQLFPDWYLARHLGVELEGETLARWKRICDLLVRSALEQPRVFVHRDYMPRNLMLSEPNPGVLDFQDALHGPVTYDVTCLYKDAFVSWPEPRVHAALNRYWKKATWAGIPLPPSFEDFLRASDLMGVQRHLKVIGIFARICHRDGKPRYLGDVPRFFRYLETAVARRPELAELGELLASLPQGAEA

For “AmgK (N-acetylmuramic acid/N-acetylglucosamine kinase) (Pseudomonas aeruginosa PAO1)”, the Km in data set [1] was found to be 70 ± 12 µM.

With `Nc1ncnc2c1ncn2[C@@H]1O[C@H](COP(=O)(O)OP(=O)(O)O)[C@@H](O)[C@H]1O` [ADP], in data set [2], the Ki was 694 ± 128 µM. `Nc1ncnc2c1ncn2[C@@H]1O[C@H](COP(=O)(O)OP(=O)(O)NP(=O)(O)O)[C@@H](O)[C@H]1O` [AMP-PNP] gave a Ki in data set [3] of 471 ± 169 µM.
